Data from paper PMC7069368 (MedChemComm, 2019).
“Also recorded” adds a separate entry of the source. Marks after values point to notes of the source that are not given here.

Experiments:
Pharmacokinetics in mice = format: in vivo; settings: mouse, PO 10 mg kg^–1 in lipid emulsion
Procedure, shortened: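 Female C3H mice (9-week C3H/HeOuJ or 22-week C3H/HeJ, by compound) got 10 mg kg⁻¹ as a 100 μL gavage, three per dose and route. The vehicle was 55% capmul, 15% akomed, 15% ethanol and 15% cremophor, emulsified with lukewarm water. Tail-vein blood (20 μL) was taken at 0.5, 1, 2, 4, 8 and 24 h and mixed with acetonitrile. It was methanol-extracted and quantified against spiked blank mouse blood standards.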

HeLa cells = settings: 10 μM compound; % of cell growth; data provided from previous studies ref 10, 11; cited from earlier work
[1] = Ames test; cited from earlier work
C. trachomatis serovar D = experiment: C. trachomatis in vivo infection model; parameters: species or system mouse
Procedure, shortened: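 Female C3H/HeJ mice, 8 weeks old, got 2.4 mg medroxyprogesterone acetate s.c. 10 and 3 days pre-infection. Vaginal mucus was swabbed away before intravaginal inoculation (5000 […], 10 μL SPG), with 30 min inverted under anaesthesia. Gavage of 100 μL of 2.33 mg mL⁻¹ in capmul/akomed/cremophor/EtOH water emulsion (n=9), vehicle alone (n=9), or 2 mg mL⁻¹ doxycycline (n=6) began at 10 h, then every 12 h for 7 days.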

[2] = test system: C. trachomatis serovar L2; experiment: Reinfect assay; format: cell-based, Chlamydia trachomatis
Procedure, shortened: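 HeLa 229 cells were infected with serovar L2 EBs in HBSS at MOI 0.3–0.5. Test compound (2.5 or 1 μM in RPMI) was added at 1 h, then incubated 44–48 h. Cells were lysed with cold water, and EBs in SPG were 10-fold serially diluted onto fresh HeLa cells. After 44–46 h, cells were methanol-fixed and stained (anti-Chlamydia/FITC, DAPI). IFUs were counted by automated microscopy and given as % of DMSO control. Three independent experiments, duplicates.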

Caco-2 cell monolayers = experiment: Caco-2 permeability; settings: in vitro ADME, data not shown
Procedure, shortened: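 Caco-2 monolayers (passage 94–105) were grown on permeable filters and used on day 21 after seeding. Filters were washed with pre-warmed HBSS. Drug solution (1 μM, prewarmed to 37 °C) was applied as donor to the apical or basolateral side. Both chambers were at pH 7.4.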

[3] = Thermodynamic solubility assay; format: physicochemical; settings: in vitro ADME, data not shown
Procedure, shortened: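 Solid test compound (0.2–0.5 mg) was saturated in PBS and shaken at 900 rpm, room temperature, for 48 h. It was centrifuged 30 min at 10 000×g, 23 °C. The supernatant was diluted 10–1000× in acetonitrile/H₂O (50/50) in two steps and quantified by LC-MS/MS.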

SMILES	Oral uptake / oral data (in words) (Pharmacokinetics in mice)	HeLa viability 10 μM (%) (HeLa cells)	Mutagenic potential [1]	further results
COc1c(Cc2cccc(C)c2C)cc(=O)n2c1SCC2C(=O)Nc1cc(C)cc(F)c1 (stereo not drawn) [Compound 18, 7-(2,3-Dimethylbenzyl)-N-(3-fluoro-5-methylphenyl)-8-methoxy-5-oxo-2,3-dihydrothiazolo[3,2-a]pyridine-3-carboxamide]	too low to allow for proper determination of pharmacokinetic parameters; also recorded: too low to be able to be quantified			
O=C(Nc1ccccc1)C1CSc2c(C3CC3)c(Cc3cccc4ccccc34)cc(=O)n21 (stereo not drawn) [Compound 24, 8-cyclopropyl-7-(naphthalen-1-ylmethyl)-5-oxo-N-phenyl-3,5-dihydro-2H-thiazolo[3,2-a]pyridine-3-carboxamide]		100 ± 4 ^a %		
Nc1c(Cc2cccc3ccccc23)c(C2CC2)c2n(c1=O)C(n1cc(-c3ccccc3)nn1)CS2 (stereo not drawn) [Compound 3]	too low to be able to be quantified	105 ± 4 ^a %	no mutagenic potential	
CS(=O)(=O)Nc1c(Cc2cccc3ccccc23)cc(=O)n2c1SCC2C(=O)Nc1ccccc1 (stereo not drawn) [Compound 30, 8-(Methylsulfonamido)-7-(naphthalen-1-ylmethyl)-5-oxo-N-phenyl-2,3-dihydrothiazolo[3,2-a]pyridine-3-carboxamide]				Effect on vaginal C. trachomatis infection (IFUs per vaginal swab) (C. trachomatis serovar D; C3H/HeJ mice, 10 mg kg^–1 oral gavage twice a day for 7 days): the course of infection was not improved; also recorded: did not affect vaginal C. trachomatis infection; Tolerability (vital signs) (C. trachomatis serovar D; mice, 10 mg kg^–1 oral gavage twice a day): no negative vital signs; Concentrations inhibiting C. trachomatis infectivity (in words) [2]: low micromolar concentrations
Nc1c(Cc2cccc3ccccc23)c(C2CC2)c2n(c1=O)C(C(=O)Nc1ccccc1)CS2 (stereo not drawn) [Compound 2]		101 ± 3 ^a %	no mutagenic potential	Permeability (in words) (Caco-2 cell monolayers): moderate permeability; Solubility (in words) [3]: poor solubility
